Data as given in ChEMBL document CHEMBL4699542, “Design and synthesis of novel methoxypyridine-derived gamma-secretase modulators” (Bioorg Med Chem, 2020).
Converted amounts (≈) assume the structure as drawn. The source made the active and inactive calls. The rule behind the calls is not given here.

Key:
Gamma-secretase [1] = test: Inhibition of gamma secretase in human H4 cells overexpressing APP751 transfected with Myc-tagged Notch at 1 to 10 uM incubated for 24 hrs in presence of NICD by Western blot analysis; details: h4, 24 h
Cytochrome P450 2D6 = Cytochrome P450 2D6 (Homo sapiens, UniProt P10635); test: Inhibition of recombinant CYP2D6 (unknown origin) by fluorescence-based assay; format: ADME
Sequence of Cytochrome P450 2D6 (P10635 whole entry, canonical isoform): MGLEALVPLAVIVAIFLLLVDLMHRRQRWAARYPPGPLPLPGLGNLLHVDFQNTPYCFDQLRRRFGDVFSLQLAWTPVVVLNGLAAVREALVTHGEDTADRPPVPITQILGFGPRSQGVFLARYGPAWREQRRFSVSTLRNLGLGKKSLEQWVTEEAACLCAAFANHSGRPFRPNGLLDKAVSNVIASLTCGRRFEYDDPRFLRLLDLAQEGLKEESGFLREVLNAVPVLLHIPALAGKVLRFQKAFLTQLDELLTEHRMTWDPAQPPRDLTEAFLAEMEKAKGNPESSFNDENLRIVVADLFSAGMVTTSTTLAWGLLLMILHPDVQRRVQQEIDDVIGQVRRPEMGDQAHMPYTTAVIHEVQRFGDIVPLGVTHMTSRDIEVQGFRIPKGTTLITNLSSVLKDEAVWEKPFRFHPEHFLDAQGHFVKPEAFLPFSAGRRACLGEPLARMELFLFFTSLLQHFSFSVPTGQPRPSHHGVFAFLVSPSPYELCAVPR
How it was run: (§1)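 Recombinant CYP isoforms (five tested) screened for inhibition in fluorescence-based assays; IC50 in μM.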

[2] = Half life in CD-1 mouse at 1 mg/kg, iv administered as single dose measured up to 24 hrs; format: ADME, organism-based; details: mouse, in vivo, 1 mg/kg, 24 h
How it was run: (§2)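 Male CD-1 mice, 6–8 weeks old, single dose by tail vein (1 mg/kg, 3% NMP/45% PEG300/12% ethanol/40% water) or oral gavage (5 mg/kg, 5% NMP/95% PEG300). Retro-orbital plasma sampled 0.083 (iv only) to 24 h, n=3/timepoint, and analysed by HPLC/MS/MS. Non-compartmental analysis. Half-life taken from the terminal phase using ≥3 non-zero points after Tmax.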

[3] = AUC infinity in CD-1 mouse at 1 mg/kg, iv administered as single dose measured up to 24 hrs; format: ADME, organism-based; design: route intravenous, dose 1 mg/kg, time <=24; details: in vivo
How it was run: as §2

[4] = Ratio of drug concentration in CD-1 mouse brain to plasma at 1 mg/kg, iv measured after 1 hr
[5] = Volume of distribution at steady state in CD-1 mouse at 1 mg/kg, iv administered as single dose measured up to 24 hrs; format: ADME, organism-based; details: in vivo
How it was run: (§3)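 Male CD-1 mice, 6–8 weeks old, single tail-vein dose in 3% NMP/45% PEG300/12% ethanol/40% sterile water. Retro-orbital plasma (K3EDTA) taken at 0.083, 0.25, 0.5, 1, 2, 4, 8 and 24 h, n=3/timepoint, analysed by HPLC/MS/MS. Non-compartmental analysis (Model 201, uniform weighting); Tmax read directly from the data.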

[6] = target: Voltage-gated inwardly rectifying potassium channel KCNH2 (Homo sapiens, UniProt Q12809); test: Inhibition of human ERG expressed in HEK293 cells by patch clamp assay; format: cell-based
Sequence of Voltage-gated inwardly rectifying potassium channel KCNH2 (Q12809 whole entry): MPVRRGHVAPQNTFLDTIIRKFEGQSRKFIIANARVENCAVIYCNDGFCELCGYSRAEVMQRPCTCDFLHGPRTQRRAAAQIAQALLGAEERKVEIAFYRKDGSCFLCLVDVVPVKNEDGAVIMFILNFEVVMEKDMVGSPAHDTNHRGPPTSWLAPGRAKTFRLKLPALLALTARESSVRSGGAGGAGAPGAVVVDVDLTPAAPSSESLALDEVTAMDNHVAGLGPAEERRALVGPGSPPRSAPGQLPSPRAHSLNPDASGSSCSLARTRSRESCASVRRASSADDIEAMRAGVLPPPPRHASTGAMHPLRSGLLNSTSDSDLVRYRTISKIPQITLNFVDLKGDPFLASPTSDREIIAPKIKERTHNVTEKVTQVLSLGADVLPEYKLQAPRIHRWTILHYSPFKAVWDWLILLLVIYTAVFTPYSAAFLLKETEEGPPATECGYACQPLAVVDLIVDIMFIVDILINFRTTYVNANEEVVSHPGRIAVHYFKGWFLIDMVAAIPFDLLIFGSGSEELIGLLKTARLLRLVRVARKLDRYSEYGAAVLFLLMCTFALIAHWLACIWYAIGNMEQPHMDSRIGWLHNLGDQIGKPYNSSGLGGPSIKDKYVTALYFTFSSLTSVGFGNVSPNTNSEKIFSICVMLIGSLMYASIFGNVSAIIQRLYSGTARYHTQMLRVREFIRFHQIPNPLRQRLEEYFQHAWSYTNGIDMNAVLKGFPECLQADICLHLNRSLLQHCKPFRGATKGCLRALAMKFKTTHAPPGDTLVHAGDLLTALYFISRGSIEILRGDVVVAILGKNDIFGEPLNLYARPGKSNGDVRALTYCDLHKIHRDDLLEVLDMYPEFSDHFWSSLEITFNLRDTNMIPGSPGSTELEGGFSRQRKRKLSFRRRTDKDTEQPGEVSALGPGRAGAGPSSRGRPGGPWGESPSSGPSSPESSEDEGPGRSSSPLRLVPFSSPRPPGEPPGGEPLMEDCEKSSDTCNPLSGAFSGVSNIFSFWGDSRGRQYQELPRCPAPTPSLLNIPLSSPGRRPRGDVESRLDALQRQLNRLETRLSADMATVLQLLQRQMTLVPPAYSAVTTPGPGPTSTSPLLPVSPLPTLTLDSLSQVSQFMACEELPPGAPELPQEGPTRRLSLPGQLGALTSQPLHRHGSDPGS

[7] = Kinetic aqueous solubility of the compound in pH 7.4 PBS buffer by UV/Visible absorbance analysis; format: physicochemical; details: read-out: Kinetic_solubility
How it was run: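 Kinetic solubility determined in PBS at pH 7.4 by UV/Vis absorbance, reported in μM.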

[8] = Tmax in CD-1 mouse at 5 mg/kg, po administered as single dose measured up to 24 hrs; format: ADME, organism-based; details: in vivo
How it was run: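 Male CD-1 mice, 6–8 weeks old, single oral gavage dose in 5% NMP/95% PEG300. Plasma (K3EDTA, retro-orbital, under isoflurane) taken at 0.25, 0.5, 1, 2, 4, 8 and 24 h, n=3/timepoint, analysed by HPLC/MS/MS. Non-compartmental extravascular analysis (Model 200); Tmax taken directly from the data.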

[9] = Oral bioavailability in CD-1 mouse at 5 mg/kg administered as single dose measured up to 24 hrs; format: ADME, organism-based; details: in vivo
How it was run: (§4)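 CD-1 mouse PK after single iv (1 mg/kg) and oral gavage (5 mg/kg) dosing, with plasma sampled to 24 h (n=3/timepoint) and measured by HPLC/MS/MS. F(%) = (AUC0-inf po × Dose iv)/(AUC0-inf iv × Dose po) × 100.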

Cytochrome P450 2C19 = Cytochrome P450 2C19 (Homo sapiens, UniProt P33261); test: Inhibition of recombinant CYP2C19 (unknown origin) by fluorescence-based assay; format: ADME
Sequence of Cytochrome P450 2C19 (P33261 whole entry): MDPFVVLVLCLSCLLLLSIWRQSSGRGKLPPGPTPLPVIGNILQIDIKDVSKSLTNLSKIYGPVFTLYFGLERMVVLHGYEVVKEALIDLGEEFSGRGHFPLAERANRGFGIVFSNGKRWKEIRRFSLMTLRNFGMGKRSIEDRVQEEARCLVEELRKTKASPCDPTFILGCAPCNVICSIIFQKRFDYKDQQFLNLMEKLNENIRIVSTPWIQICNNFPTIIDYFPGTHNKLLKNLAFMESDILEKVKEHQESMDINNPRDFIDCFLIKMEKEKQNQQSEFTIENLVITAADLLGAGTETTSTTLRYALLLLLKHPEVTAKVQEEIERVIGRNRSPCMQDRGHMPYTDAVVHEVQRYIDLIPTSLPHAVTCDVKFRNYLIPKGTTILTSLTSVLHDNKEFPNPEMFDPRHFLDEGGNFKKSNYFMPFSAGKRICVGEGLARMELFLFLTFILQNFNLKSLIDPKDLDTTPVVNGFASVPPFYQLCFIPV
How it was run: as §1

[10] = AUClast in CD-1 mouse at 1 mg/kg, iv administered as single dose measured up to 24 hrs; format: ADME, organism-based; design: route intravenous, dose 1 mg/kg, time <=24; details: in vivo
How it was run: as §2

Gamma-secretase [11] = test: Modulation of gamma secretase in human SH-SY5Y cells overexpressing wild type APP751 assessed as effect on amyloid beta38 level by meso scale discovery; format: cell-based
[12] = Metabolic stability in rat liver microsomes assessed as parent compound remaining at 1 uM incubated for 30 mins; format: ADME, Microsome; details: 0.5 h
How it was run: (§5)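 Test compound at 1 μM incubated 30 min with human, rat or mouse liver microsomes (1 mg/mL); parent remaining expressed as %.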

[13] = AUClast in CD-1 mouse at 5 mg/kg, po administered as single dose measured up to 24 hrs; format: ADME, organism-based; design: route oral, dose 5 mg/kg, time <=24; details: in vivo
How it was run: as §2

[14] = Metabolic stability in mouse liver microsomes assessed as parent compound remaining at 1 uM incubated for 30 mins; format: ADME, Microsome; details: 0.5 h
How it was run: as §5

Gamma-secretase [15] = test: Modulation of gamma secretase in human SH-SY5Y cells overexpressing wild type APP751 assessed as inhibition of amyloid beta (35 to 42 residues) formation incubated for overnight by ELISA; format: cell-based
How it was run: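 SHSY5Y-APP751 cells plated at 75K/well and incubated overnight at 37 °C, then treated 24 h over 10 concentrations ([…]–10 μM, 1:3.16 steps, in duplicate). Medium Aβ42 measured by sandwich ELISA (Aβ35–42 capture, AP-conjugated Aβ1–12 detection, CDP-Star luminescence) against an Aβ42 standard curve.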

[16] = target: Gamma-secretase (Homo sapiens) (UniProt Q96BI3+Q9NZ42+Q8WW43+P49768+Q92542+P49810); test: Modulation of gamma secretase in human SH-SY5Y cells overexpressing wild type APP751 assessed as effect on total amyloid beta level by meso scale discovery; format: cell-based
How it was run: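 SHSY5Y cells stably overexpressing wild-type human APP751 treated with the compound over a concentration range. Aβ38, Aβ40, Aβ42 and total Aβ in the medium measured by MSD triplex immunoassay (4G8 detection, 2 h at room temperature). Concentrations back-fitted from standard curves.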

[17] = Metabolic stability in human liver microsomes assessed as parent compound remaining at 1 uM incubated for 30 mins; format: ADME, Microsome; details: microsomes, 0.5 h, 1 µM
How it was run: as §5

[18] = Protein binding in plasma (unknown origin); format: ADME, cell-free
Cytochrome P450 3A4 = Cytochrome P450 3A4 (Homo sapiens, UniProt P08684); test: Inhibition of recombinant CYP3A4 (unknown origin) by fluorescence-based assay; format: ADME
Sequence of Cytochrome P450 3A4 (P08684 whole entry): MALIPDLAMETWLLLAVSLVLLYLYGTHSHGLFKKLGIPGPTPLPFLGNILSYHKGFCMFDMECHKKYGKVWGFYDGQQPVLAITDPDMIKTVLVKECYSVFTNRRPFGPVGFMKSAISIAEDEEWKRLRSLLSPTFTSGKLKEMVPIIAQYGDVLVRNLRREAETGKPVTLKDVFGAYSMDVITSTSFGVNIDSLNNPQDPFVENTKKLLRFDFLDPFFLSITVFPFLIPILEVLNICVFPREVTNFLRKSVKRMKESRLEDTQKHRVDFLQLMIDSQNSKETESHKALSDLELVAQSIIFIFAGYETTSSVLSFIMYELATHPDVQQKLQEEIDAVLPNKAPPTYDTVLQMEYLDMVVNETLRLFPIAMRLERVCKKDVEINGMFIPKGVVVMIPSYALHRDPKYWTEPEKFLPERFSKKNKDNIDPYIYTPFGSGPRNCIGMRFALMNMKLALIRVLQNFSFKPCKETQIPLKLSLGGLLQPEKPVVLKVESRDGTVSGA

Gamma-secretase [19] = test: Modulation of gamma secretase in human SH-SY5Y cells overexpressing wild type APP751 assessed as effect on amyloid beta42 level by meso scale discovery; format: cell-based
[20] = Tmax in CD-1 mouse at 1 mg/kg, iv administered as single dose measured up to 24 hrs; format: ADME, organism-based; details: in vivo
How it was run: as §3

[21] = AUC infinity in CD-1 mouse at 5 mg/kg, po administered as single dose measured up to 24 hrs; format: ADME, organism-based; design: route oral, dose 5 mg/kg, time <=24; details: in vivo
How it was run: as §2

[22] = Cmax in CD-1 mouse at 5 mg/kg, po administered as single dose measured up to 24 hrs; format: ADME, organism-based; design: route oral, dose 5 mg/kg, time <=24; details: in vivo
How it was run: as §2

Cytochrome P450 2C9 = Cytochrome P450 2C9 (Homo sapiens, UniProt P11712); test: Inhibition of recombinant CYP2C9 (unknown origin) by fluorescence-based assay; format: ADME
Sequence of Cytochrome P450 2C9 (P11712 whole entry): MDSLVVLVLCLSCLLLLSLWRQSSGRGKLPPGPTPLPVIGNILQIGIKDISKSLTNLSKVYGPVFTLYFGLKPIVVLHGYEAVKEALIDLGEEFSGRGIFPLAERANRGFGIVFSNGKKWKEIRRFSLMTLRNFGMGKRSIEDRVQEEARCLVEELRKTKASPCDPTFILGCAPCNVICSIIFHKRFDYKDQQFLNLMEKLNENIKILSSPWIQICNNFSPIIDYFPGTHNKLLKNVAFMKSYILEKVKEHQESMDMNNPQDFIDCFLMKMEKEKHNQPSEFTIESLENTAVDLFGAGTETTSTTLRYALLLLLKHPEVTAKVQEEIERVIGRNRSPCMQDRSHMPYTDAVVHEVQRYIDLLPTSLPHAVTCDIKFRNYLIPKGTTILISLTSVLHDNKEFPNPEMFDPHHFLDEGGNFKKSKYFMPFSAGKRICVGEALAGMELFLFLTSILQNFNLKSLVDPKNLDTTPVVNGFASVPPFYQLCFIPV
How it was run: as §1

[23] = Ratio of drug concentration in CD-1 mouse brain to plasma at 5 mg/kg, po measured after 1 hr; format: ADME, organism-based
How it was run: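 Male CD-1 mice dosed once iv (1 mg/kg) or by oral gavage (5 mg/kg). Brain and plasma collected 1 h post dose (n=3/timepoint). Drug levels by HPLC/MS/MS; brain/plasma ratio calculated from these levels.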

[24] = Cmax in CD-1 mouse at 1 mg/kg, iv administered as single dose measured up to 24 hrs; format: ADME, organism-based; design: route intravenous, dose 1 mg/kg, time <=24; details: in vivo
How it was run: as §2

Gamma-secretase [25] = test: Modulation of gamma secretase in human SH-SY5Y cells overexpressing wild type APP751 assessed as effect on amyloid beta40 level by meso scale discovery; format: cell-based
Cytochrome P450 1A2 = target: T1, Cytochrome P450 1A2 (Homo sapiens, UniProt P05177); test: Inhibition of recombinant CYP1A2 (unknown origin) by fluorescence-based assay; format: ADME
T1 sequence (P05177 whole entry): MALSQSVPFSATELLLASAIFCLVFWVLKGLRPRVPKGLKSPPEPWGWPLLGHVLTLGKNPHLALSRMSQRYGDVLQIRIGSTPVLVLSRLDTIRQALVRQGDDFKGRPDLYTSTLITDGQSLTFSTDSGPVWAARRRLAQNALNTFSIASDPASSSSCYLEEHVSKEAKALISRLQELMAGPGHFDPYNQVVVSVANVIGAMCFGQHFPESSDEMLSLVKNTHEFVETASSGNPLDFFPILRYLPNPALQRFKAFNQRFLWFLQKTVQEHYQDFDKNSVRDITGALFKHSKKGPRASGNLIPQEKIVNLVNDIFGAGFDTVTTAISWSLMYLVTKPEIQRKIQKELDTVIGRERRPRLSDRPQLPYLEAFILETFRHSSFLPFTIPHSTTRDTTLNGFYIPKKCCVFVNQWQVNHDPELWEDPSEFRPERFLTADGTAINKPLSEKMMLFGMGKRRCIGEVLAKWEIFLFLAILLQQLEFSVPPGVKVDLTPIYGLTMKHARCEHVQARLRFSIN
How it was run: as §1

[26] = Bioavailability in CD-1 mouse at 1 mg/kg, iv administered as single dose measured up to 24 hrs; format: ADME, organism-based; details: in vivo
How it was run: as §4

[27] = Efflux ratio of apparent permeability from basolateral to apical membrane over apical to basolateral membrane in MDCK-MDR1 cells; format: ADME, cell-based, Canis lupus familiaris; details: dog
How it was run: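 Calculated as B-A/A-B apparent permeability ratio across MDR1-MDCK cell monolayers; A-B permeability expressed as ×10⁻⁶ cm/s.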

[28] = Ratio of drug concentration in CD-1 mouse brain to plasma at 0.4 mg/kg, iv measured after 1 hr; format: ADME, organism-based
[29] = Half life in CD-1 mouse at 5 mg/kg, po administered as single dose measured up to 24 hrs; format: ADME, organism-based; details: in vivo
How it was run: as §2

[30] = Apparent permeability from apical to basolateral membrane in MDCK-MDR1 cells; format: ADME, cell-based, Canis lupus familiaris; details: dog
How it was run: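 Apical-to-basolateral apparent permeability (×10⁻⁶ cm/s) measured across MDR1-MDCK cell monolayers.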

Gamma-secretase [31] = test: Inhibition of gamma secretase in human H4 cells overexpressing APP751 transfected with Myc-tagged Notch assessed as accumulation of Notch substrate at 100 to 300 nM incubated for 24 hrs by Western blot analysis; format: cell-based; details: h4, 24 h, 0.3 µM, dose 100-300 nM
How it was run: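 H4 neuroglioma cells stably overexpressing human APP751 were transfected with Myc-tagged NΔE Notch, then treated 24 h with 1 or 10 μM modulator, 100 or 300 nM DAPT, or vehicle. Cells harvested 48 h post-transfection. Western blot with anti-Myc detected NΔE and NICD; β-actin served as loading control.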

Compound: CCn1nc2c(c1Nc1nc(-c3ccc(-n4cnc(C)c4)c(OC)n3)cs1)CCCC2
- inhibition (INH) (Gamma-secretase [1]): Not Active
- IC50 (Cytochrome P450 2D6): > 100 µM
- t1/2 [2]: 0.5 h
- AUC [3]: 463 ng·h/mL
- BPR [4]: 0.4
- Vdss [5]: 1413 mL/kg
- IC50 [6]: 8.6 µM
- solubility kinetic [7]: 4.5 µM (≈ 1.96 µg/mL)
- Tmax [8]: 15 min
- F [9]: 53.7%
- IC50 (Cytochrome P450 2C19): 5.9 µM
- AUClast [10]: 443 ng·h/mL
- EC50 (Gamma-secretase [11]): 305 nM
- Stabilty [12]: 71%
- AUClast [13]: 1089 ng·h/mL
- Stabilty [14]: 64%
- IC50 (Gamma-secretase [15]): 60 nM
- Activity [16]: inactive
- Stabilty [17]: 36%
- PPB [18]: 99.6%
- IC50 (Cytochrome P450 3A4): 3.7 µM
- IC50 (Gamma-secretase [19]): 58 nM
- Tmax [20]: 4.98 min
- AUC [21]: 1243 ng·h/mL
- Cmax [22]: 705 ng/mL
- IC50 (Cytochrome P450 2C9): 9 µM
- BPR [23]: 0.4
- Cmax [24]: 824 ng/mL
- IC50 (Gamma-secretase [25]): 104 nM
- IC50 (Cytochrome P450 1A2): > 100 µM
- F [26]: 100%

Compound: COc1nc(-c2csc(Nc3c4c(nn3C)CCC4)n2)ccc1-n1cnc(C)c1
- IC50 (Cytochrome P450 2D6): > 100 µM
- t1/2 [2]: 1.9 h
- Vdss [5]: 3180 mL/kg
- IC50 [6]: 0.92 µM
- solubility kinetic [7]: 44 µM (≈ 17.9 µg/mL)
- Tmax [8]: 60 min
- F [9]: 74.6%
- IC50 (Cytochrome P450 2C19): 37 µM
- Ratio [27]: 1.9
- AUClast [10]: 723 ng·h/mL
- BPR [28]: 0.21
- Stabilty [12]: 71%
- AUClast [13]: 2700 ng·h/mL
- Stabilty [14]: 75%
- IC50 (Gamma-secretase [15]): 80 nM
- Stabilty [17]: 76%
- t1/2 [29]: 1.6 h
- IC50 (Cytochrome P450 3A4): 4.5 µM
- Tmax [20]: 4.98 min
- Papp [30]: 22.3 10^-6 cm/s
- Cmax [22]: 580 ng/mL
- IC50 (Cytochrome P450 2C9): > 100 µM
- BPR [23]: 0.22
- Cmax [24]: 478 ng/mL
- IC50 (Cytochrome P450 1A2): > 100 µM

Compound: C[C@H](NC(=O)Cc1cc(F)cc(F)c1)C(=O)N[C@H](C(=O)OC(C)(C)C)c1ccccc1
- inhibition (INH) (Gamma-secretase [31]): Active
